Results: ChEMBL document CHEMBL2040809, “Synthesis and biological activity evaluation of cytidine-5'-deoxy-5-fluoro-N-[(alkoxy/aryloxy)] carbonyl-cyclic 2',3'-carbonates” (Eur J Med Chem, 2012)
≈ marks a conversion by molar mass, not a printed value.

Tests used:
[1] = test system: Salmonella typhimurium; assay: Mutagenic activity in Salmonella typhimurium TA102 at 0.312 to 5 mg/plate measured after incubation of upside down for 48 hrs in absence of liver S9 mixture; assay type: toxicity, organism-based; details: salmonella enterica subsp. enterica serovar typhimurium
How it was run: (§1)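 Plate incorporation trial (Trial I) with histidine-dependent auxotrophs. Revertant colonies are counted against the concurrent vehicle control. Each dose and each control, including negative, vehicle and positive reference mutagens, run in triplicate plates.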

[2] = test system: Salmonella typhimurium; assay: Mutagenic activity in Salmonella typhimurium TA1537 at 0.312 to 5 mg/plate measured after incubation of upside down for 48 hrs in absence of liver S9 mixture; assay type: toxicity, organism-based; details: salmonella enterica subsp. enterica serovar typhimurium; how it was run: as §1
[3] = Cytotoxicity against human PZ-HPV-7 cells after 3 days MTT assay; assay type: functional, cell-based; details: 72 h
How it was run: (§2)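 Cells held as monolayers in DMEM with 10% supplement. Seeded in 96-well plates on day 0 at densities set by doubling time: 1 × 10⁴/mL for HeLa and NCI-69, 2 × 10⁴/mL for MCF-7, 3 × 10⁴/mL for PZ-HPV-7. Five dilutions (10⁻⁸–5 × 10⁻⁶ mol/l), freshly prepared, added for 72 h. Growth read by MTT (succinate dehydrogenase activity); IC50 derived.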

[4] = test system: Salmonella typhimurium; assay: Mutagenic activity in Salmonella typhimurium TA98 at 0.312 to 5 mg/plate measured after incubation of upside down for 48 hrs in absence of liver S9 mixture; assay type: toxicity, organism-based; details: salmonella enterica subsp. enterica serovar typhimurium; how it was run: as §1
[5] = test system: NCI-H69; assay: Cytotoxicity against human NCI-H69 cells after 3 days MTT assay; assay type: functional, cell-based; details: NCI-H69, 72 h; how it was run: as §2
[6] = test system: Salmonella typhimurium; assay: Mutagenic activity in Salmonella typhimurium TA1535 at 0.312 to 5 mg/plate measured after incubation of upside down for 48 hrs in absence of liver S9 mixture; assay type: toxicity, organism-based; details: salmonella enterica subsp. enterica serovar typhimurium; how it was run: as §1
[7] = test system: Salmonella typhimurium; assay: Mutagenic activity in Salmonella typhimurium TA102 at 0.312 to 5 mg/plate measured after incubation of upside down for 48 hrs in presence of liver S9 mixture; assay type: toxicity, organism-based; details: salmonella enterica subsp. enterica serovar typhimurium, s9, 48 h; how it was run: as §1
[8] = test system: Salmonella typhimurium; assay: Mutagenic activity in Salmonella typhimurium TA1537 at 0.312 to 5 mg/plate preincubated for 20 mins before addition in absence of liver S9 mixture; assay type: toxicity, organism-based; details: salmonella enterica subsp. enterica serovar typhimurium
How it was run: (§3)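 Pre-incubation trial (Trial II) with histidine-dependent auxotrophs. Test solution is pre-incubated with bacterial suspension and S9 mix (10% v/v) or substitution buffer before plating on selective agar. Revertant colonies are counted against the concurrent vehicle control. Triplicate plates per dose and per control (negative, vehicle, positive reference mutagens).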

[9] = test system: Salmonella typhimurium; assay: Mutagenic activity in Salmonella typhimurium TA100 at 0.312 to 5 mg/plate preincubated for 20 mins before addition in presence of liver S9 mixture; assay type: toxicity, organism-based; details: salmonella enterica subsp. enterica serovar typhimurium; how it was run: as §3
[10] = test system: MCF7; assay: Cytotoxicity against human MCF7 cells after 3 days MTT assay; assay type: functional, cell-based; details: MCF7, 72 h; how it was run: as §2
[11] = test system: Salmonella typhimurium; assay: Mutagenic activity in Salmonella typhimurium TA98 at 0.312 to 5 mg/plate preincubated for 20 mins before addition in absence of liver S9 mixture; assay type: toxicity, organism-based; details: salmonella enterica subsp. enterica serovar typhimurium; how it was run: as §3
[12] = test system: Salmonella typhimurium; assay: Mutagenic activity in Salmonella typhimurium TA102 at 0.312 to 5 mg/plate preincubated for 20 mins before addition in absence of liver S9 mixture; assay type: toxicity, organism-based; details: salmonella enterica subsp. enterica serovar typhimurium; how it was run: as §3
[13] = test system: Salmonella typhimurium; assay: Mutagenic activity in Salmonella typhimurium TA1537 at 0.312 to 5 mg/plate measured after incubation of upside down for 48 hrs in presence of liver S9 mixture; assay type: toxicity, organism-based; details: salmonella enterica subsp. enterica serovar typhimurium, s9, 48 h; how it was run: as §1
[14] = test system: Salmonella typhimurium; assay: Mutagenic activity in Salmonella typhimurium TA98 at 0.312 to 5 mg/plate measured after incubation of upside down for 48 hrs in presence of liver S9 mixture; assay type: toxicity, organism-based; details: salmonella enterica subsp. enterica serovar typhimurium, s9, 48 h; how it was run: as §1
[15] = test system: Salmonella typhimurium; assay: Mutagenic activity in Salmonella typhimurium TA98 at 0.312 to 5 mg/plate preincubated for 20 mins before addition in presence of liver S9 mixture; assay type: toxicity, organism-based; details: salmonella enterica subsp. enterica serovar typhimurium; how it was run: as §3
[16] = test system: Salmonella typhimurium; assay: Mutagenic activity in Salmonella typhimurium TA1535 at 0.312 to 5 mg/plate measured after incubation of upside down for 48 hrs in presence of liver S9 mixture; assay type: toxicity, organism-based; details: salmonella enterica subsp. enterica serovar typhimurium, s9, 48 h; how it was run: as §1
[17] = test system: Salmonella typhimurium; assay: Mutagenic activity in Salmonella typhimurium TA1537 at 0.312 to 5 mg/plate preincubated for 20 mins before addition in presence of liver S9 mixture; assay type: toxicity, organism-based; details: salmonella enterica subsp. enterica serovar typhimurium; how it was run: as §3
[18] = test system: Salmonella typhimurium; assay: Mutagenic activity in Salmonella typhimurium TA102 at 0.312 to 5 mg/plate preincubated for 20 mins before addition in presence of liver S9 mixture; assay type: toxicity, organism-based; details: salmonella enterica subsp. enterica serovar typhimurium; how it was run: as §3
[19] = test system: Salmonella typhimurium; assay: Mutagenic activity in Salmonella typhimurium TA100 at 0.312 to 5 mg/plate measured after incubation of upside down for 48 hrs in presence of liver S9 mixture; assay type: toxicity, organism-based; details: salmonella enterica subsp. enterica serovar typhimurium, s9, 48 h; how it was run: as §1
[20] = test system: Salmonella typhimurium; assay: Mutagenic activity in Salmonella typhimurium TA1535 at 0.312 to 5 mg/plate preincubated for 20 mins before addition in absence of liver S9 mixture; assay type: toxicity, organism-based; details: salmonella enterica subsp. enterica serovar typhimurium; how it was run: as §3
[21] = test system: Salmonella typhimurium; assay: Mutagenic activity in Salmonella typhimurium TA100 at 0.312 to 5 mg/plate preincubated for 20 mins before addition in absence of liver S9 mixture; assay type: toxicity, organism-based; details: salmonella enterica subsp. enterica serovar typhimurium; how it was run: as §3
[22] = test system: Salmonella typhimurium; assay: Mutagenic activity in Salmonella typhimurium TA100 at 0.312 to 5 mg/plate measured after incubation of upside down for 48 hrs in absence of liver S9 mixture; assay type: toxicity, organism-based; details: salmonella enterica subsp. enterica serovar typhimurium; how it was run: as §1
[23] = test system: HeLa; assay: Cytotoxicity against human HeLa cells after 3 days MTT assay; assay type: functional, cell-based; details: 72 h; how it was run: as §2
[24] = test system: Salmonella typhimurium; assay: Mutagenic activity in Salmonella typhimurium TA1535 at 0.312 to 5 mg/plate preincubated for 20 mins before addition in presence of liver S9 mixture; assay type: toxicity, organism-based; details: salmonella enterica subsp. enterica serovar typhimurium; how it was run: as §3

SMILES | Activity [1] | Activity [2] | IC50 [3] [µg/mL] | Activity [4] | IC50 [5] [µg/mL] | Activity [6] | Activity [7] | Activity [8] | Activity [9] | IC50 [10] [µg/mL] | Activity [11] | Activity [12] | Activity [13] | Activity [14] | Activity [15] | Activity [16] | Activity [17] | Activity [18] | Activity [19] | IC50 [23] [µg/mL] | also measured
CCC(C)COC(=O)Nc1nc(=O)n([C@@H]2O[C@H](C)[C@@H](O)[C@H]2O)cc1F (stereo partly drawn) | Non-toxic | Non-toxic | 250 (≈ 696 µM) | Non-toxic | 370 (≈ 1030 µM) | Non-toxic | Non-toxic | Non-toxic | Non-toxic | 120 (≈ 334 µM) | Non-toxic | Non-toxic | Non-toxic | Non-toxic | Non-toxic | Non-toxic | Non-toxic | Non-toxic | Non-toxic | 0.09 (≈ 0.25 µM) | Activity [20]: Non-toxic; Activity [21]: Non-toxic; Activity [22]: Non-toxic; Activity [24]: Non-toxic
CC(C)CCOC(=O)Nc1nc(=O)n([C@@H]2O[C@H](C)[C@@H](O)[C@H]2O)cc1F | Non-toxic | Non-toxic | 250 (≈ 696 µM) | Non-toxic | 370 (≈ 1030 µM) | Non-toxic | Non-toxic | Non-toxic | Non-toxic | 120 (≈ 334 µM) | Non-toxic | Non-toxic | Non-toxic | Non-toxic | Non-toxic | Non-toxic | Non-toxic | Non-toxic | Non-toxic | 0.09 (≈ 0.25 µM) | Activity [20]: Non-toxic; Activity [21]: Non-toxic; Activity [22]: Non-toxic; Activity [24]: Non-toxic
C[C@H]1O[C@@H](n2cc(F)c(NC(=O)Oc3ccc([N+](=O)[O-])cc3)nc2=O)[C@H](O)[C@@H]1O | Non-toxic | Non-toxic | 90 (≈ 219 µM) | Non-toxic | 100 (≈ 244 µM) | Non-toxic | Non-toxic | Non-toxic | Non-toxic | 180 (≈ 439 µM) | Non-toxic | Non-toxic | Non-toxic | Non-toxic | Non-toxic | Non-toxic | Non-toxic | Non-toxic | Non-toxic | 0.01 (≈ 0.0244 µM) | Activity [20]: Non-toxic; Activity [21]: Non-toxic; Activity [22]: Non-toxic; Activity [24]: Non-toxic
C[C@H]1O[C@@H](n2cc(F)c(NC(=O)Oc3ccc(Cl)cc3)nc2=O)[C@H](O)[C@@H]1O | Non-toxic | Non-toxic | 70 (≈ 175 µM) | Non-toxic | 90 (≈ 225 µM) | Non-toxic | Non-toxic | Non-toxic | Non-toxic | 100 (≈ 250 µM) | Non-toxic | Non-toxic | Non-toxic | Non-toxic | Non-toxic | Non-toxic | Non-toxic | Non-toxic | Non-toxic | 0.03 (≈ 0.075 µM) | Activity [20]: Non-toxic; Activity [21]: Non-toxic; Activity [22]: Non-toxic; Activity [24]: Non-toxic
CCC(C)COC(=O)Nc1nc(=O)n([C@@H]2O[C@H](C)[C@H]3OC(=O)O[C@H]32)cc1F (stereo partly drawn) | Non-toxic | Non-toxic | 200 (≈ 519 µM) | Non-toxic | 330 (≈ 856 µM) | Non-toxic | Non-toxic | Non-toxic | Non-toxic | 70 (≈ 182 µM) | Non-toxic | Non-toxic | Non-toxic | Non-toxic | Non-toxic | Non-toxic | Non-toxic | Non-toxic | Non-toxic | 0.18 (≈ 0.467 µM) | Activity [20]: Non-toxic; Activity [21]: Non-toxic; Activity [22]: Non-toxic; Activity [24]: Non-toxic
CC(C)CCOC(=O)Nc1nc(=O)n([C@@H]2O[C@H](C)[C@H]3OC(=O)O[C@H]32)cc1F | Non-toxic | Non-toxic | 350 (≈ 908 µM) | Non-toxic | 310 (≈ 804 µM) | Non-toxic | Non-toxic | Non-toxic | Non-toxic | 100 (≈ 260 µM) | Non-toxic | Non-toxic | Non-toxic | Non-toxic | Non-toxic | Non-toxic | Non-toxic | Non-toxic | Non-toxic | 0.13 (≈ 0.337 µM) | Activity [20]: Non-toxic; Activity [21]: Non-toxic; Activity [22]: Non-toxic; Activity [24]: Non-toxic
O=c1[nH]cc(F)c(=O)[nH]1 [FLUOROURACIL] |  |  | 170 (≈ 1310 µM) |  | 280 (≈ 2150 µM) |  |  |  |  | 690 (≈ 5300 µM) |  |  |  |  |  |  |  |  |  | 0.04 (≈ 0.308 µM) | 
